From ChEMBL document CHEMBL1921724, “In search of a cytostatic agent derived from the alkaloid lycorine: synthesis and growth inhibitory properties of lycorine derivatives” (Bioorg Med Chem, 2011)

How the values were obtained:
T98G = experiment: Growth inhibition of pro-apoptotic stimuli-resistant human T98G cells after 72 hrs by MTT assay; format: functional
How it was run: (§1)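 Cells seeded at 10,000 to 40,000 cells/mL depending on cell type and allowed to attach for 24 h. They were then cultured 72 h with or without compound (untreated control). Living cells were measured by MTT reduction to formazan, read at 570 nm against a 630 nm reference. GI50 was derived from the growth levels.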

B16-F10 = experiment: Growth inhibition of pro-apoptotic stimuli-sensitive mouse B16F10 cells after 72 hrs by MTT assay; format: functional; details: B16-F10, 72 h; how it was run: as §1
[1] = Growth inhibition of pro-apoptotic stimuli-resistant human U373 cells after 72 hrs by MTT assay; format: functional, U-373MG ATCC; details: U373 MG; how it was run: as §1
A549 = experiment: Growth inhibition of pro-apoptotic stimuli-resistant human A549 cells after 72 hrs by MTT assay; format: functional; details: A549, 72 h; how it was run: as §1
SK-MEL-28 = experiment: Growth inhibition of pro-apoptotic stimuli-resistant human SK-MEL-28 cells after 72 hrs by MTT assay; format: functional; details: SK-MEL-28, 72 h; how it was run: as §1
[2] = Growth inhibition of pro-apoptotic stimuli-sensitive human Hs683 cells after 72 hrs by MTT assay; format: functional; details: Hs 683, 72 h; how it was run: as §1
PC-3 = experiment: Growth inhibition of human PC3 cells after 72 hrs by MTT assay; format: functional; details: PC-3, 72 h
MCF7 = experiment: Growth inhibition of human MCF7 cells after 72 hrs by MTT assay; format: functional; details: MCF7, 72 h
[3] = Chemical stability of the compound at pH 5 to 7.4; format: physicochemical; details: buffer

| GI50 (B16-F10) [µM] | GI50 (A549) [µM] | GI50 (SK-MEL-28) [µM] | GI50 (PC-3) [µM] | GI50 (MCF7) [µM] | Stability [3] [days] | SMILES | GI50 (T98G) [µM] | GI50 [1] [µM] | GI50 [2] [µM] |
| --- | --- | --- | --- | --- | --- | --- | --- | --- | --- |
| > 100 | > 100 | > 100 | > 100 | > 100 |  | O=C1c2cc3c(cc2[C@@H]2[C@H](O)[C@@H](O)[C@H](O)C4=CCN1[C@H]42)OCO3 | > 100 | > 100 | > 100 |
| > 100 | > 100 | > 100 | > 100 | > 100 |  | CC(=O)O[C@@H]1[C@@H](OC(C)=O)[C@H](OC(C)=O)[C@@]2(O)CCN3C(=O)c4cc5c(cc4[C@H]1[C@H]32)OCO5 | > 100 | > 100 | > 100 |
| 16 | 4 | > 100 | 92 | 35 |  | O=C1C=C2CCN3Cc4cc5c(cc4[C@H]([C@@H]1O)[C@@H]23)OCO5 | 38 | 45 | 3 |
| 2 | 0.9 | 4 | 4 | 4 |  | O[C@H]1[C@H]2c3cc4c(cc3CN3CCC(=C[C@@H]1O)[C@H]23)OCO4 [LYCORINE] | 3 | 3 | 0.9 |
| 30 | 18 | 34 | 26 | 27 |  | CC(=O)O[C@H]1[C@H]2c3cc4c(cc3CN3CCC(=C[C@@H]1O[Si](C(C)C)(C(C)C)C(C)C)[C@H]23)OCO4 | 6 | 15 | 36 |
| 28 | 26 | 35 | 29 | 32 | 3 | CCCCCCCCCCCCCCCC(=O)O[C@H]1[C@H]2c3cc4c(cc3CN3CCC(=C[C@@H]1O)[C@H]23)OCO4 | 7 | 24 | 27 |
| 79 | > 100 | > 100 | > 100 | > 100 |  | CCOC(=O)C[C@@]12C=C[C@@H](OC(C)=O)[C@H]3c4cc5c(cc4CN(CC1)[C@@H]32)OCO5 | > 100 | > 100 | > 100 |
| 5 | 7 | 10 | 12 | 36 |  | CC(C)(C)C(=O)O[C@H]1C=C2CCN3Cc4cc5c(cc4[C@H]([C@@H]1O)[C@@H]23)OCO5 | 12 | 9 | 15 |
| 83 | > 100 | > 100 | > 100 | > 100 |  | O[C@@H]1[C@@H](O)[C@H](O)[C@@]2(O)CCN3Cc4cc5c(cc4[C@H]1[C@H]32)OCO5 | > 100 | > 100 | > 100 |
| 30 | 57 | 47 | > 100 | 35 |  | CC(=O)O[C@H]1[C@H]2c3cc4c(cc3C(=S)N3CCC(=C[C@@H]1OC(C)=O)[C@H]23)OCO4 | 57 | 46 | 52 |
| 34 | 96 | > 100 | > 100 | 27 |  | O=c1c2cc3c(cc2c2cccc4ccn1c42)OCO3 | 96 | 27 | 19 |
| 43 | 3 | 3 | 3 | 4 |  | CC(=O)O[C@H]1[C@H]2c3cc4c(cc3CN3CCC(=C[C@@H]1O)[C@H]23)OCO4 | 2 | 4 | 11 |
| 57 | 67 | > 100 | 97 | 74 |  | O[C@H]1C=C2CCN3Cc4cc5c(cc4[C@H]([C@@H]1OCc1ccccc1)[C@@H]23)OCO5 | 34 | 50 | 80 |
| > 100 | > 100 | > 100 | > 100 | 96 |  | O=C1c2cc3c(cc2[C@@H]2[C@H](O)[C@@H](O)[C@H](O)[C@@]4(O)CCN1[C@@H]24)OCO3 | > 100 | > 100 | > 100 |
| 4 | 3 | 20 | 22 | 5 |  | CC(C)(C)OC(=O)O[C@H]1[C@H]2c3cc4c(cc3CN3CCC(=C[C@@H]1OC(=O)OC(C)(C)C)[C@H]23)OCO4 | 4 | 4 | 9 |
| 8 | 24 | 33 | 38 | 16 |  | O=c1c2cc3c(cc2c2cccc4c2n1CC4)OCO3 | 24 | 4 | 14 |
| 38 | 44 | > 100 | 48 | 9 |  | O=c1c2cc3c(cc2c2cc(O)cc4c2n1CC4)OCO3 | 41 | 49 | 40 |
| 83 | > 100 | > 100 | > 100 | > 100 |  | CC(=O)O[C@@H]1[C@@H](OC(C)=O)[C@H](OC(C)=O)C2=CCN3C(=O)c4cc5c(cc4[C@H]1[C@@H]23)OCO5 | > 100 | > 100 | > 100 |
| 20 | 23 | > 100 | 33 | 50 |  | CC(=O)Oc1cc2c3c(c1)c1cc4c(cc1c(=O)n3CC2)OCO4 | 29 | 21 | 20 |
| 38 | 9 | 38 | 20 | 25 |  | CCCCCCCCCCCCCCCC(=O)O[C@H]1[C@H]2c3cc4c(cc3CN3CCC(=C[C@@H]1O[Si](C(C)C)(C(C)C)C(C)C)[C@H]23)OCO4 | 3 | 13 | 21 |
| 8 | 32 | 4 | 5 | 5 |  | O=C(O[C@H]1[C@H]2c3cc4c(cc3CN3CCC(=C[C@@H]1O)[C@H]23)OCO4)c1ccccc1 | 32 | 0.6 | 4 |
| 21 | 14 | 30 | 22 | 30 | 3 | CCCCCCCC/C=C\CCCCCCCC(=O)O[C@H]1[C@H]2c3cc4c(cc3CN3CCC(=C[C@@H]1O)[C@H]23)OCO4 | 0.8 | 4 | 14 |
| 21 | 70 | 60 | 34 | 23 |  | O=C(O[C@H]1C=C2CCN3Cc4cc5c(cc4[C@H]([C@@H]1O)[C@@H]23)OCO5)c1ccccc1 | 70 | 1 | 6 |
| 86 | > 100 | > 100 | > 100 | > 100 |  | CC(=O)O[C@@H]1[C@@H](OC(C)=O)[C@H](O)[C@@]2(O)CCN3C(=O)c4cc5c(cc4[C@H]1[C@H]32)OCO5 | > 100 | > 100 | > 100 |
| 75 | 36 | 99 | > 100 | > 100 |  | CC(=O)O[C@H]1[C@H]2c3cc4c(cc3C(=O)N3CCC(=C[C@@H]1OC(C)=O)[C@H]23)OCO4 | 32 | 39 | 49 |
| 22 | 15 | 26 | 18 | 24 |  | CC(C)[Si](O[C@H]1C=C2CCN3Cc4cc5c(cc4[C@H]([C@@H]1O)[C@@H]23)OCO5)(C(C)C)C(C)C | 11 | 13 | 22 |
| 24 | 54 | 29 | 11 | 20 |  | O=C(O[C@H]1[C@H]2c3cc4c(cc3CN3CCC(=C[C@@H]1OC(=O)c1ccccc1)[C@H]23)OCO4)c1ccccc1 | 54 | 1 | 10 |
| 29 | 4 | 43 | 41 | 22 |  | CCC(=O)O[C@H]1[C@H]2c3cc4c(cc3CN3CCC(=C[C@@H]1OC(=O)CC)[C@H]23)OCO4 | 0.6 | 3 | 8 |
| > 100 | > 100 | > 100 | > 100 | > 100 |  | O=C1c2cc3c(cc2[C@@H]2[C@H](O)[C@@H](O)C=C4CCN1[C@H]42)OCO3 | > 100 | > 100 | > 100 |
| 5 | 18 | 21 | 21 | 7 |  | CC(=O)Oc1cc2ccn3c(=O)c4cc5c(cc4c(c1)c23)OCO5 | 18 | 5 | 14 |
